In experiment [1] the test system is Nbs bearing click handles (Nb6EPEG4DBCO and NbALFAbiotinN3). Kind of experiment: Assessment of click chemistry. The settings on record: Gly vs Ahx linker; azide vs alkyne pairing; S4A-C. The gist of the method:
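Click cross-linking run at room temperature in TBS with 10 µM of each nanobody bearing a click handle (DBCO or azide), with or without equimolar dimeric template peptide. Quenched with 500 µM GGG-Lys(azide) peptide, then denatured in Laemmli buffer with 100 mM DTT at 95 °C. Products resolved on 15% polyacrylamide gels and stained. High-MW cross-linked band quantified by densitometry, normalized to a control quenched at T = 0.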

Experiment [2] concerns the target T1, PTHR1 (Homo sapiens, UniProt Q03431).
T1 sequence (Q03431 27-593): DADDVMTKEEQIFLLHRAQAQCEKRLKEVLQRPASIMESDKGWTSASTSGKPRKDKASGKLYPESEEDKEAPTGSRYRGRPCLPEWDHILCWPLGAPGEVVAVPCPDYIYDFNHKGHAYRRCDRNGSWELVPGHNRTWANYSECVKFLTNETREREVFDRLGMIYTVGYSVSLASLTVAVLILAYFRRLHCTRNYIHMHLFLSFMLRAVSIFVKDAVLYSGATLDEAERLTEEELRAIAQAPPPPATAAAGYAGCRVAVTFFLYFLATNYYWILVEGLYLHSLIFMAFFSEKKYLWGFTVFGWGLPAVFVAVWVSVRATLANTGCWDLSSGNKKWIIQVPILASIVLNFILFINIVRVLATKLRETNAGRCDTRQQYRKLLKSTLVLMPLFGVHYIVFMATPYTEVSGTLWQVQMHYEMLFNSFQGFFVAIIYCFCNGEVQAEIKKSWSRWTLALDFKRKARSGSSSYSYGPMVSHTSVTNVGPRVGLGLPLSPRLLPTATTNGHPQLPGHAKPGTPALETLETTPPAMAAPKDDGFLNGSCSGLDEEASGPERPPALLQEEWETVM
Put plainly: PTHR1-mediated signaling via Gαs/cAMP. The experiment is classed as cell-based. Particulars: DPahx 300 nM with various concentrations of Nb-PTH conjugates; Figure 3D, S8. The gist of the method: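 HEK293 cells stably expressing PTHR1 and a cAMP luminescence reporter, grown in DMEM with 10% FBS and Pen-Strep, mycoplasma-free. Varying concentrations of the complementary azide and DBCO nanobody–PTH fragment conjugates added with or without 300 nM dimeric peptide. Luminescence normalized to the maximum for the conjugate pair alone; technical replicates in a representative experiment.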

For experiment [3], the target named is T1, PTHR1. The settings on record: fragments of PTH1–34; cited from earlier work.
The conditions of experiment [4]: metal-free, absence of proximity enforcing conditions; cited from earlier work.

For the substance CQADQEAKELARQISGSRLEEELRRRLTE [DPgly], the cross-linking kinetics entry in experiment [1] is “no major differences observed”.
For CQADQEAKELARQISZSRLEEELRRRLTE [DPahx], the cross-linking kinetics entry in experiment [1] is “no major differences observed”. For the same substance, the “DP-potentiated activation of PTHR1” value in experiment [2] was “DP-potentiated activation of PTHR1”.
Turning to “PTH12–34: fragment of PTHR1 agonist peptide PTH1–34 (GKHLNSMERVEWLRKKLQDVHNF; Parathyroid hormone; UniProt P01270 43-65, looked up, fragment)”, the “activity of PTHR1 agonist fragments” value in experiment [3] was “weakly active or inactive”.
Consider dibenzylcyclooctyne [DBCO], for which, in experiment [4], the DBCO-azide cycloaddition rate was about 1 M^–1S^1–.
